# proCasp7 act = procaspase-7 activators, primary screen, counter-screen for procaspase-3 activator project, biochemical, absorbance, HTS, human | 330,000 compounds, 0.093% hits | Caspase-7 (Homo sapiens), P55210 | activation, % at 8.5 µM | recombinant procaspase-7, Ac-DEVD-pNA absorbance 405 nm; D23A/D198A/D206A triple mutant, cannot self-cleave; scale: DMSO 0, 5 µM enzyme 100;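 active means percent activation above the screen-wide mean plus 3 SD, cut at about 25% in these data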
#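 Test system: Procaspase-7 triple mutant (PC-7 D3A). Also added: Ac-DEVD-pNA substrate, 400 µM as added. Schedule: 1 h enzyme–compound preincubation and 2 h substrate reaction, both 25 °C. Signal: p-Nitroaniline absorbance at 405 nm, read at 0 and 120 min. Control set: low DMSO alone, high DMSO plus 5 µM PC-7.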
# CHT allo act = CHT positive allosteric modulators, primary screen, cell-based, membrane potential dye, choline EC20. 310,000 compounds, 0.49% hits. CHT-expressing cells; hits give high values; LV-AA mutant CHT in HEK293 cells. B-score at 10 µM. AID 488977, 2010;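 active means initial fluorescence not abnormally high and integrated response B-score, plate-corrected, over 3 SD above library mean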
# Target sequence (Q9GZV3 whole entry, looked up): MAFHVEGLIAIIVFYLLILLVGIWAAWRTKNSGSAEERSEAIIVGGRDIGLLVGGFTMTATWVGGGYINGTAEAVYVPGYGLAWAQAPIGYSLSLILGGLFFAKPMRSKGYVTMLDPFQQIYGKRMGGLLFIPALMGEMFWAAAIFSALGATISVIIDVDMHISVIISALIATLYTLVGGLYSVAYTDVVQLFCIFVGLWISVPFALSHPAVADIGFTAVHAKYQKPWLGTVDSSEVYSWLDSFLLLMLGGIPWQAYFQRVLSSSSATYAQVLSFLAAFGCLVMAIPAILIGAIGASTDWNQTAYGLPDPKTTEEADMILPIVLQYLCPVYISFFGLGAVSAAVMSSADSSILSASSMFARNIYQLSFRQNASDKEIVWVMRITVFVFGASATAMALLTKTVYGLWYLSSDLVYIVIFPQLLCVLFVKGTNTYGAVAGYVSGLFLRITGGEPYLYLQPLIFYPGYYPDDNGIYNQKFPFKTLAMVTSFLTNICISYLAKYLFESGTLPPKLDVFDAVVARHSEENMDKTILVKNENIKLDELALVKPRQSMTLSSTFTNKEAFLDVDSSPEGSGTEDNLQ
# CHT inh = inhibitors of human choline transporter CHT | High affinity choline transporter 1 (Homo sapiens), Q9GZV3 | CHT-expressing cells, membrane potential dye, choline response; hits give low values | B-score at 10 µM | 310,000 compounds, 0.86% hits | AID 488975, 2010;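 active means B-score over 3 SD under the library average, and starting fluorescence ratio not unusually high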;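 further: choline stimulus applied at its EC90 after an EC20 pre-addition; B-score computed on integrated fluorescence ratio after choline addition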
# procasp3 activ = activators of human procaspase-3 D3A mutant, primary screen, biochemical, absorbance, PC-3 D3A mutant, single concentration; AID 463141, 2010; recombinant procaspase-3 D3A, Ac-DEVD-pNA absorbance 405 nm; Caspase-3 (Homo sapiens), P42574; 330,000 compounds, 0.11% hits; activation, % at 8.5 µM;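 active means activation above the mean of all tested compounds plus 3 SD, cut at about 21% in these data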;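 further: 0% = DMSO alone and 100% = DMSO wells spiked with extra 5 µM PC-3 D3A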
#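 Assay system: Autoprocessing-dead procaspase-3 D3A mutant enzyme; also added: Ac-DEVD-pNA; doses: one concentration, 8.5 µM nominal, 0.8% DMSO; times: 1 h compound preincubation, 2 h substrate hydrolysis at 25 °C; technique: 405 nm absorbance of p-nitroaniline, reads at 0 and 120 min; measure: % activation between DMSO and enzyme-spiked controls; repeats: single replicate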
# CHT block conf = CHT inhibitors, confirmation, cell-based, membrane potential dye, duplicate; shares compounds with CHT inh; CHT-expressing cells, choline membrane potential dye; LV-to-AA substituted CHT, HEK293 cells; CHT activity remaining % of control (hits give low values), % at 10 µM; 2,400 compounds, 70% hits; AID 493221, 2011;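 active means choline transporter activity left, mean of duplicates at 10 µM, below buffer-only control mean minus 3 SD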;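 further: depolarization triggered by choline at its EC90 following an EC20 pre-addition; 0% = hemicholinium-3 full block and 100% = buffer-only control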
# HEK293 CHT ctr = membrane potential effects in parental HEK293, counter-screen for CHT inhibitor project, cell-based, membrane potential dye; shares compounds with CHT inh; choline response; active = decrease or increase beyond buffer ±3SD; membrane potential ratio readout (active if shifted either direction beyond buffer ±3SD; no single direction) at 10 µM; 2,400 compounds, 4% hits; AID 493222, 2011;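 further: parental cells lack the transporter so any hit is non-specific; ratio is peak minus trough fluorescence over baseline after EC90 choline challenge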
# Numbers without * were called inactive; i = inactive; . = no result shown. Rows were chosen to be rich in hits. Some 1.3% of all compounds tested hit in one or more screens of this group.
SMILES,proCasp7 act,CHT allo act,CHT inh,procasp3 activ,CHT block conf,HEK293 CHT ctr
COc1ccccc1C(=O)NCCC(=O)NCC1CCCCC1,0,.,.,3,.,.
Nc1ccccc1S(=O)(=O)NCCCCc1ccccc1,-2,i,i,-2,.,.
CC(C)OC(=O)CSc1nc2c(cc1C#N)CCCCC2,1,i,i,3,.,.
O=C(NCc1ccccc1)c1sc(=S)n2c1[nH]c(=O)c1ccccc12,1,i,-6.7*,-13,63%*,i
C#CC[N+]1(CC#Cc2ccccc2)CCCCC1,-2,i,-9.6*,8,i,i
CCCc1cc(=O)[nH]c(SCc2cc(C(=O)OC)c(C)o2)n1,-7,i,-6*,6,i,i
Cc1ccc(S(=O)(=O)N2CCCCC2)cc1NC(=O)CSc1nncn1-c1ccccc1,2,i,-6.1*,7,41%*,i
Cc1ccc(-c2nnn(CC(=O)N(CCN3CCOCC3)C(C(=O)NC(C)(C)C)c3ccco3)n2)cc1 (stereo not given),4,i,-6.2*,4,24%*,-10*
CC(C)(C)C(=O)Nc1sc(-c2ccccc2)cc1C(=O)O,-1,i,i,-3,.,.
CC1CCN(CCNC(=O)C2CCCN(c3ncnc4c3nc3n4CCCCC3)C2)CC1 (stereo not given),-11,i,-10*,-4,32%*,i
c1ccc(C(c2nnnn2Cc2cccs2)N2CCN(C3CCCC3)CC2)cc1 (stereo not given),2,i,i,-1,.,.
O=C(NC1CCN(Cc2ccccc2)CC1)c1ccc(S(=O)(=O)NCc2ccco2)cc1,1,i,i,2,.,.
O=C1ON=C(c2ccccc2)/C1=C/c1ccco1,-10,i,-6.6*,5,50%*,i
Cc1nccn1CCCN1C(=O)CNC1=S,-14,i,i,-28,.,.
CCn1c(COc2ccc(=O)n(-c3ccccc3)n2)nnc1SCc1ccccc1,5,i,i,13,.,.
N#Cc1ccc(OS(=O)(=O)c2ccc(-c3ccon3)s2)cc1,-8,i,i,6,.,.
C[C@@H](C(=O)N1CCN(Cc2ccc3c(c2)OCO3)CC1)n1nnc2ccccc2c1=O,10,i,i,9,.,.
CCOC(=O)c1cccc(NC(=O)COC)c1,9,i,i,0,.,.
COc1ccc(CNc2nc3ccccc3n2CCN2CCCCC2)c(OC)c1,-3,i,i,6,.,.
CCOC(=O)C1(Cc2ccc(OC)cc2)CCN(C(=O)c2cncs2)CC1,9,i,-7.1*,2,i,i
O=C(CC(=O)c1c(F)cccc1Cl)c1ccccc1O,5,i,-5.6*,3,46%*,i
CCCOc1ccc(C(=O)NNC(=S)NC(=O)c2ccco2)cc1,-13,i,-7.9*,-12,54%*,i
COc1cccc(/C=N/NC(=O)C(=O)NCc2cccnc2)c1OC,3,i,-5.9*,0,i,i
Cc1cc(C)c2cc(C=O)c(Cl)nc2c1,2,i,-6.1*,3,i,i
O=c1cc(CN2CCN(c3ccccc3O)CC2)nc2sccn12,-4,i,-8.8*,-3,42%*,i
SMILES,proCasp7 act,CHT allo act,CHT inh,procasp3 activ,CHT block conf,HEK293 CHT ctr
COc1ccc(C2(O)CCN(C(=O)NC3CCCCC3)CC2)cc1,-3,i,-7.8*,-5,36%*,i
CCCCCCNC(=O)c1cccc(-c2ccc(C)c3ccccc23)n1,1,i,-12*,-1,i,i
CC(=O)C1=C(O)C(=O)N(Cc2ccccc2)C1c1ccccc1F (stereo not given),-8,i,-8.4*,0,i,i
COC(=O)c1ccc(OC(=O)CS(=O)c2ccccc2[N+](=O)[O-])cc1 (stereo not given),-4,i,i,5,.,.
O=C(CCCN1CCC(O)(c2cccc(C(F)(F)F)c2)CC1)c1ccc(F)cc1,-1,i,i,3,.,.
CC(C)(C)c1ccc(C2=CSC3=NCCN23)cc1,-2,i,i,-6,.,.
COC(=O)c1cc(C(=O)OC)cc(N2C(=O)CC(NNC(=O)c3ccc(C)cc3)C2=O)c1 (stereo not given),3,i,-5.4*,4,i,i
O=C(CCNS(=O)(=O)c1ccccc1C(F)(F)F)N1CCN(S(=O)(=O)c2cccc(F)c2)CC1,9,i,i,12,.,.
CC(C)C[C@H](NC(=O)N1CCn2c1nc1ccccc12)C(=O)NCc1ccc2c(c1)OCO2,-8,i,i,11,.,.
Cc1cccc(C(=O)Nc2sc(-c3ccccc3)cc2C(=O)O)c1,3,i,-6.3*,-6,53%*,i
Cn1c(=O)c2c(nc(CN3CCOCC3)n2CCc2ccccc2)n(C)c1=O,2,i,-5*,-3,i,i
Cc1ccc2nc(-c3ccc(NS(=O)(=O)c4c(C)n(C)c(=O)n(C)c4=O)cc3)sc2c1,-20,i,i,-11,.,.
Cc1nccn1C[C@@H]1CCc2c(c3ccccc3n2C)C1=O,7,i,-5.7*,0,12%*,i
COc1cc(C=O)ccc1OCCOCCOc1ccccc1Cl,-16,i,-5.6*,-3,63%*,i
CCC(C(=O)NC(C)CCc1ccccc1)n1nc(C)n2c(cc3occc32)c1=O (stereo not given),8,i,-11*,0,i,-8.5*
CCOC(=O)c1c[nH]c2c(C)ccc(Cl)c2c1=O,0,i,i,-6,.,.
COc1ccccc1OCC(=O)NC1CC(C)(C)NC(C)(C)C1,-1,i,i,8,.,.
COc1ccc(CCNC(=O)CCNC(=O)N2CC(=O)Nc3ccccc32)cc1,-6,i,i,-5,.,.
COc1cccc(OC)c1OCCCCN1CCC(Cc2ccccc2)CC1,10,i,i,0,.,.

# Screening data deposited in PubChem BioAssay by several laboratories.
